In ChEMBL document CHEMBL1137390, “Structure-based design of potent small-molecule inhibitors of anti-apoptotic Bcl-2 proteins” (J Med Chem, 2006):

Experiments:
[1] = target: T1, Apoptosis regulator Bcl-2 (Homo sapiens, UniProt P10415); experiment: Binding affinity to human Bcl2 by ELISA
[2] = target: T1, Apoptosis regulator Bcl-2; experiment: Displacement of FAM-Bid from human Bcl2 by FP assay
Procedure, shortened: (§1)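 Competitive fluorescence-polarization binding assay against the recombinant anti-apoptotic protein. Values are reported as Ki ± SD from three to seven independent experiments per compound.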

[3] = test system: PC-3; experiment: Induction of apoptosis in human PC3 cell at 20 uM by TUNEL assay; format: functional
Procedure, shortened: (§2)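 PC-3 prostate cancer cells were exposed to compound for 4 days, with an untreated control included. Apoptosis was scored by TUNEL using flow cytometry: the BrdU-FITC-positive fraction (M1 marker) is given as the percentage of apoptotic cells.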

[4] = target: Induced myeloid leukemia cell differentiation protein Mcl-1 (Homo sapiens, UniProt Q07820); experiment: Displacement of FAM-Bid from human Mcl1 by FP assay
Sequence of Induced myeloid leukemia cell differentiation protein Mcl-1 (Q07820 whole entry): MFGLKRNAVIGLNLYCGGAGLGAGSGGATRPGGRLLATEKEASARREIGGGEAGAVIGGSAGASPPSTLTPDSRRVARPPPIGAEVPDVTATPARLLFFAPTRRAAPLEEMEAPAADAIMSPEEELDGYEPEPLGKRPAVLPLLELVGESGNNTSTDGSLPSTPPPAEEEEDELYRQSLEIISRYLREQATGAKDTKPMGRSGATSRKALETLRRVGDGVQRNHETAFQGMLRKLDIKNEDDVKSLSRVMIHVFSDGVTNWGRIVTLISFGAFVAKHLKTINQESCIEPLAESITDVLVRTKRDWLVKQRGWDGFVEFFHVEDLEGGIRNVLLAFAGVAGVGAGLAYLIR

[5] = target: Bcl-2-like protein 1 (Homo sapiens, UniProt Q07817); experiment: Displacement of FAM-Bak from human Bcl-xL by FP assay; procedure, shortened: as §1
Sequence of Bcl-2-like protein 1 (Q07817 whole entry): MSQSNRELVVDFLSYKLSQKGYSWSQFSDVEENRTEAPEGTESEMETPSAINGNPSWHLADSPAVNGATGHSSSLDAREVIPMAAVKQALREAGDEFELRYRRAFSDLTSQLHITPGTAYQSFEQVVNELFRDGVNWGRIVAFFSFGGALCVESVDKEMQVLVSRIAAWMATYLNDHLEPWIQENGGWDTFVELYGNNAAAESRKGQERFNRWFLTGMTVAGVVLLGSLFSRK

[6] = test system: PC-3; experiment: Induction of apoptosis in human PC3 cell at 1.25 uM by TUNEL assay; format: functional; procedure, shortened: as §2
[7] = test system: PC-3; experiment: Induction of apoptosis in human PC3 cell at 5 uM by TUNEL assay; format: functional; procedure, shortened: as §2

T1 sequence (P10415 whole entry): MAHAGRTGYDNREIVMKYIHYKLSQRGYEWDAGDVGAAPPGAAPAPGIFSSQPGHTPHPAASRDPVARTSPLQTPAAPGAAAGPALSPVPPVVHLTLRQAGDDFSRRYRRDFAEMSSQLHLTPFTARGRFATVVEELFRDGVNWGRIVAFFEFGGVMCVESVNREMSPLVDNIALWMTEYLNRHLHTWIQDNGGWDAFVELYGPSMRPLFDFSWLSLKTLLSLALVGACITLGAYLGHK

| IC50 [1] | Ki [2] | Ki [4] | Compound | other results |
| --- | --- | --- | --- | --- |
| 53.1 µM | 24.1 µM | – | CC(C)c1cc(C(=O)Nc2ccccc2)c(O)c(O)c1O | – |
| – | 25 µM | – | COc1c(Cc2ccccc2C(C)C)cc(C(=O)Nc2ccc(S(=O)(=O)c3ccccc3C(C)(C)C)cc2)c(OC)c1OC | Activity [3]: 1.2% |
| 0.7 µM | 0.29 µM | 0.26 µM | CC(C)c1ccccc1Cc1cc(C(=O)Nc2ccc(S(=O)(=O)c3ccccc3C(C)(C)C)cc2)c(O)c(O)c1O | IC50 [4]: 1.03 µM; Activity [6]: 11.2%; IC50 [5]: 6.58 µM; Ki [5]: 1.11 µM; Activity [7]: 89.5% |
| – | – | 0.012 µM | CC[C@H](C)[C@H](NC(=O)[C@H](CC(N)=O)NC(=O)[C@H](CCCN=C(N)N)NC(=O)[C@@H](NC(=O)[C@@H](NC(=O)[C@H](CC(=O)O)NC(=O)[C@H](CCC(=O)O)NC(=O)[C@@H](N)CCC(N)=O)[C@@H](C)CC)[C@@H](C)CC)C(=O)N[C@@H](C)C(=O)N[C@@H](CCCN=C(N)N)C(=O)N[C@@H](Cc1c[nH]cn1)C(=O)N[C@@H](CC(C)C)C(=O)N[C@@H](C)C(=O)N[C@@H](CCC(N)=O)C(=O)N[C@H](C(=O)NCC(=O)N[C@@H](CC(=O)O)C(=O)N[C@@H](CO)C(=O)N[C@@H](CCSC)C(=O)N[C@@H](CC(=O)O)C(=O)N[C@@H](CCCN=C(N)N)C(=O)O)C(C)C | IC50 [4]: 0.052 µM |

The remaining lines, values behind:

| Compound | IC50 [1] | Ki [2] | Ki [4] | other results |
| --- | --- | --- | --- | --- |
| O=C(Nc1ccc(S(=O)(=O)c2ccccc2)cc1)c1cc(Cc2ccccc2)c(O)c(O)c1O | 1.6 µM | 0.93 µM | – | – |
| O=C(Nc1ccccc1)c1cc(Cc2ccccc2)c(O)c(O)c1O | 7.2 µM | 8.3 µM | – | – |
| Cc1cc2c(C(C)C)c(O)c(O)c(C=O)c2c(O)c1-c1c(C)cc2c(C(C)C)c(O)c(O)c(C=O)c2c1O [GOSSYPOL] | – | – | 0.18 µM | Ki [5]: 0.48 µM |
